Assay results published in paper PMC3920694 (Iranian Journal of Pharmaceutical Research : IJPR, 2013).
Where two headings read alike, the source gives them in different places.

Assays:
[1] = test system: HepG2 (Human hepatocyte cancer cell line); assay: LDH assay cytotoxicity, HepG2; format: cell-based; conditions: HepG2, read-out: IC50 HepG2
[2] = test system: PC3 (Human prostate adenocarcinoma); assay: LDH assay cytotoxicity, PC3; format: cell-based
[3] = test system: HT29 (Human colon carcinoma); assay: LDH assay cytotoxicity, HT29; format: cell-based; conditions: HT-29, read-out: IC50 HT29
[4] = test system: Hela (Human cervix carcinoma); assay: LDH assay cytotoxicity, Hela; format: cell-based; conditions: read-out: IC50 Hela
[5] = test system: HL60 (Human promylocyteic leukemia); assay: LDH assay cytotoxicity, HL60; format: cell-based; conditions: HL-60, read-out: IC50 HL60
[6] = test system: K562 (Human chronic myelogenom leukemia); assay: LDH assay cytotoxicity, K562; format: cell-based; conditions: K562, read-out: IC50 K562
[7] = test system: Jurkat (Human Acute T-cell leukemia); assay: cells; format: cell-based; conditions: read-out: IC50 Jurkat
[8] = test system: HUVEC (Human umbilical vein endothelial cell); assay: LDH assay cytotoxicity, HUVEC; format: cell-based; conditions: read-out: IC50 HUVEC
[9] = test system: leukemia cell lines (HL60, K562 and Jurkat); assay: Trypan blue exclusion, leukemia cell lines; format: cell-based, Human; conditions: 48 h; compared with structural isomer A; Figures 7-9
[10] = test system: MCF7 (Human breast adenocarcinoma); assay: LDH assay cytotoxicity, MCF7; format: cell-based
[11] = test system: cancer cell lines (PC3, HT29, Hela, HL60, Jurkat, K562, MCF7, HepG2); assay: LDH assay cytotoxicity, span over the eight cancer cell lines; format: cell-based; conditions: Homo sapiens, read-out: IC50 on cancer cell lines (range over the eight lines)
How it was run: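 Cells grown in DMEM with 10% FBS and penicillin/streptomycin at 37°C, 5% CO2. Test compound at 1, 5, 10, 25, 50 and 100 μM for 24 and 48 h. Medium transferred and mixed with LDH reagent plus catalyst (1:45), 30 min in the dark at room temperature. Absorbance read at 490 nm with 630 nm background subtraction. Cell-free medium served as negative control.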

[12] = test system: PC3 (Human prostate adenocarcinoma); assay: Trypan blue exclusion, PC3; format: cell-based; conditions: 48 h; Figure 4
How it was run: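 Cells kept in DMEM with 10% FBS and antibiotics at 37°C, 5% CO2. About 0.75 × 10^5 cells/mL were seeded in 6-well plates and exposed to test compound at several concentrations for 48 h. Cells were then collected, resuspended in 0.4% trypan blue, and unstained cells counted by inverted microscopy. Percent viability was expressed relative to a temozolomide reference control.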

[13] = Homo sapiens, read-out: IC50 PC3, LDH assay, incubation 24 and 48 h described

SMILES	IC50 [1] [µM]	IC50 [2, 13] [µM]	IC50 [3] [µM]	IC50 [4] [µM]	IC50 [5] [µM]	IC50 [6] [µM]	IC50 [7] [µM]	IC50 [8] [µM]	effectiveness on leukemia cell lines (HL60, K562 and Jurkat) by trypan blue exclusion [9]	IC50 ([10]; read-out: IC50 MCF7, LDH assay, incubation 24 and 48 h described) [µM]	IC50 ([2]; read-out: IC50 PC3, LDH assay, incubation 24 and 48 h described) [µM]	IC50 [11] [µM]	cytotoxic activity on PC3 by trypan blue exclusion [12]	IC50 ([10]; Homo sapiens, MCF7, read-out: IC50 MCF7) [µM]	IC50 ([2]; Homo sapiens, read-out: IC50 PC3) [µM]
O=[N+]([O-])c1ccc(N=NNc2cccc(O)c2)cc1 [A, 1-(4-nitrophenyl)-3-(3-hydroxyphenyl)triazene]	1.12 ± 0.3	1.24 ± 0.2	2.82 ± 0.49	8.87 ± 2.1	2.3 ± 0.51	2.1 ± 0.7	1.2 ± 0.4	4.4 ± 1.31							
O=[N+]([O-])c1ccc(N=NNc2ccccc2O)cc1 [B, 1-(4-nitrophenyl)-3-(2-hydroxyphenyl)triazene]	1.89 ± 0.78	3.29 ± 1.3	3.37 ± 1.65	4.2 ± 1.4	1.36 ± 0.34	1.13 ± 0.67	1.05 ± 0.98	3.22 ± 1.1	more effective						
CCOc1ccccc1N=NNc1ccccc1OCC [C, 1,3-bis(2-ethoxyphenyl)triazene]	3.33 ± 1.3	0.59	2.55 ± 1.33	2.54 ± 1.2	2.62 ± 0.96	1.66 ± 0.8	1.69 ± 1.02	12.6 ± 2.8		0.59 ± 0.12	0.56 ± 0.2	0.56 to 3.33	high		
N#Cc1ccccc1N=NNc1ccccc1C#N [D, 1,3-bis (2-cyanophenyl) triazene]	1.49 ± 0.42	1.04 ± 0.11	2.03 ± 1.05	2.39 ± 1.35	1.34 ± 0.44	1.04 ± 0.38	1.44 ± 0.71	1.14 ± 0.4							
O=[N+]([O-])c1ccc(N=NNCCO)cc1 [E, 1-(4-nitrophenyl)-3-(2-hydroxyethyl)triazene]	4.2 ± 1.2	3 ± 1.01	8.25 ± 2.2	15.5 ± 3.01	2.81 ± 0.99	9.87 ± 2.08	4.5 ± 1.67	5.05 ± 1.8				3 to 15.5			
COc1ccccc1N=NNc1ccccc1OC [F, 1,3-Bis(2-methoxyphenyl)triazene]	1.45 ± 0.65	7 ± 2.2	2.26 ± 1.52	6.85 ± 2.8	1.3 ± 0.5	1.66 ± 0.49	1.61 ± 0.9	4.59 ± 1.76							
c1ccc(N=NNc2ccccc2)cc1 [G, 1,3-diphenyltriazene]	3.94 ± 1.45		9.4 ± 2.3	4.88 ± 1.5	3.4 ± 1.96	6.33 ± 2.41	5.53 ± 1.44	7.43 ± 2.1						1.57 ± 0.34	4.13 ± 1.8
Cn1nnc2c(C(N)=O)ncn2c1=O [TMZ, Temozolomide, reference compound]	2.59 ± 1.3	1.39 ± 0.69	17.2 ± 3.2	8.88 ± 2.2	3.54 ± 1.56	3.82 ± 1.6	2.07 ± 1.34	4.85 ± 1.78							
